pEC50, pKd: −log10 of the molar value. Where a name gives a salt, the structure may show the parent alone. Read-outs that look alike come from different tables or passages of the source.
Assays:
mouse Elp2 protein = target: T1, mouse Elp2 protein (Mus musculus, UniProt Q91WG4); test: SPRi affinity measurement of chip-immobilized library compounds to Elp2 protein; assay type: binding
T1 sequence (Q91WG4 1-831): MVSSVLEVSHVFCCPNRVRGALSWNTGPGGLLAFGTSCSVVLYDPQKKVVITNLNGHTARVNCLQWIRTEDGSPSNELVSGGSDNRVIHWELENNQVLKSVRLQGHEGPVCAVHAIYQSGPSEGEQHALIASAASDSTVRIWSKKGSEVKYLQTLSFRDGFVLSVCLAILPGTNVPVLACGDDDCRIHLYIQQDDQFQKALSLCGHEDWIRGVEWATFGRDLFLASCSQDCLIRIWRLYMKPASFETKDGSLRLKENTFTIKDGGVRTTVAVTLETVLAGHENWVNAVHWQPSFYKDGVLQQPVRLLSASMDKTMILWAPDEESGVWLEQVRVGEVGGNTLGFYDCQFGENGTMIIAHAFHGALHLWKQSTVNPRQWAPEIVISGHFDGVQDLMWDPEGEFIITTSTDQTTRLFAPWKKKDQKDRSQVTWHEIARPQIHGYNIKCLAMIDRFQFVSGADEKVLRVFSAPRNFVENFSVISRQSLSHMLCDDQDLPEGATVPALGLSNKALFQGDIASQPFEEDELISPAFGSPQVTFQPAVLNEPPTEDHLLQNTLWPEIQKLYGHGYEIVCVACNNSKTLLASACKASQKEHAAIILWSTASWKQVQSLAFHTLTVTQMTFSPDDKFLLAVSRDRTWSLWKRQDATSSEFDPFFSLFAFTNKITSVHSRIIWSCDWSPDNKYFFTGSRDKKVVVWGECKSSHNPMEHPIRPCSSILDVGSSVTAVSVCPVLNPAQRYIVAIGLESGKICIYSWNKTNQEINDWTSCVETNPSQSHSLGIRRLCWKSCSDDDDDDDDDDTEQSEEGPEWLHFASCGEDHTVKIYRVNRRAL

MC3T3-E1 cells [1] = test: Q-PCR of osteogenic differentiation marker genes, SD model; assay type: cell-based, mouse; settings: MC3T3-E1, day 7, with TNF-α
How it was run: (§1)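 On day 7 after day-0 treatment (5 ng mL−1 TNF-α ± test compound; C2C12 also with 100 ng mL−1 BMP-2), 2 × 10^5 cells harvested. Total RNA by TRIzol, column-purified and DNase-treated; 0.25 μg reverse transcribed. COL-I, ALP, OCN, BMP-2, RUNX-2 and OSX measured by real-time Q-PCR with gene-specific primers. Normalised to β-actin by ΔΔCt. Triplicate.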

[2] = tested on: melanoma cells bearing B-Raf^V600E; settings: cited from earlier work
C2C12 cells [3] = test: ALP staining and activity, inflammatory differentiation; assay type: cell-based; settings: Mus musculus, C2C12, read-out: EC50 based on ALP activity
MC3T3-E1 cells [4] = test: Mineralization assessment by Alizarin Red S staining, SD model; assay type: cell-based, mouse; settings: MC3T3-E1, day 35, with TNF-α, vs negative control (p < 0.05)
[5] = tested on: B-Raf^V600E dependented tumor xenograft models; settings: orally dosed, without evidence of cytotoxicity; cited from earlier work
MC3T3-E1 cells [6] = test: ALP staining and activity, self-differentiation; assay type: cell-based; settings: Mus musculus, MC3T3-E1, read-out: EC50 based on ALP activity
How it was run: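 MC3T3-E1 cells in DMEM with 10% FBS and 1% penicillin/streptomycin at 37 °C, 5% CO2; plated at 50% confluence, 24 h. No inducer. On day 0, given ddH2O solvent or 5 ng mL−1 TNF-α ± test compound at eleven levels (10 nM–800 μM). On day 7: kit ALP stain; ALP activity by OD 405 nm, per μg BCA total protein; EC50 from ALP activity. Mean ± SEM, triplicate.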

C2C12 cells [7] = test: Q-PCR of osteogenic differentiation marker genes, ID model; assay type: cell-based, mouse; settings: C2C12, day 7, with TNF-α
How it was run: as §1

C2C12 cells [8] = test: Mineralization assessment by Alizarin Red S staining, ID model; assay type: cell-based, mouse; settings: C2C12, day 35, with TNF-α, vs negative control (p < 0.05)
[9] = SPRi, Elp2 200-3200 nM, 1:1 Langmuir binding

## O=C1O[C@H](CO)[C@@H](O)[C@H](O)[C@H]1O [Gluconolactone]
Mouse Elp2 protein
  pKd: 4.51
  koff: 0.0819 s⁻¹
  kon: 2640 M⁻¹ s⁻¹

## Cn1nnc2c(C(N)=O)ncn2c1=O [Temozolomide]
Mouse Elp2 protein
  pKd: 5.60
  koff: 0.000462 s⁻¹
  kon: 182 M⁻¹ s⁻¹

## RK-33
Mouse Elp2 protein; [9]
  pKd: 6.32
  koff: 2.59e-05 s⁻¹
  kon: 53.8 M⁻¹ s⁻¹

## CCCS(=O)(=O)Nc1ccc(F)c(C(=O)c2c[nH]c3ncc(Cl)cc23)c1F [PLX-4720]
MC3T3-E1 cells [1]
  mRNA expression levels of COL-I, ALP, OCN, BMP-2, RUNX-2 and OSX: elevated
[2]
  ERK phosphorylation: significantly inhibits
C2C12 cells [3]
  pEC50: 4.99
MC3T3-E1 cells [4]
  Mineralization, Alizarin Red S stained spots: more stained spots compared with the negative control
[5]
  tumor growth: tumor growth delays
MC3T3-E1 cells [6]
  pEC50: 4.78
C2C12 cells [7]
  mRNA expression levels of COL-I, ALP, OCN, BMP-2, RUNX-2 and OSX: elevated
C2C12 cells [8]
  Mineralization, Alizarin Red S stained spots: more stained spots compared with the negative control

## CC(C)N(CCC(c1ccccc1)c1cc(CO)ccc1O)C(C)C (centres unmarked) [5-Hydroxymethyl tolterodine]
Mouse Elp2 protein; [9]
  pKd: 5.83
  koff: 0.0166 s⁻¹
  kon: 11300 M⁻¹ s⁻¹

## CNC[C@H](O)c1ccc(O)c(O)c1 [Epinephrine bitartrate]
Mouse Elp2 protein
  pKd: 6.17
  koff: 0.000529 s⁻¹
  kon: 783 M⁻¹ s⁻¹

## CC(C)NCC(O)c1ccc(O)c(O)c1 (centres unmarked) [Isoprenaline hydrochloride]
Mouse Elp2 protein
  pKd: 5.34
  koff: 0.00454 s⁻¹
  kon: 987 M⁻¹ s⁻¹
